From BindingDB's records for doi:10.1021/jm010816q (Eth Zurich, 2001)
Residues, ends and D or L forms follow the SMILES beside them.

Experiments:
[1] = target: Somatostatin receptor type 4 (Homo sapiens, UniProt P31391); assay: Binding assay at human somatostatin receptor 4 (hsst4) expressed in CCL-39 cells using LTT-CST-14-(Tyr10) as radioligand.
Procedure, shortened: (§1)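 Chinese hamster lung fibroblast CCL39 cells stably expressing each hsst receptor; crude membrane homogenates in 10 mM HEPES pH 7.5, 0.5% BSA, 5 mM MgCl2, 5 mg/mL bacitracin. Vacuum filtration, bound radioactivity counted. Triplicate curves fitted by nonlinear regression; pKD reported.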

[2] = target: Somatostatin receptor type 1 (Homo sapiens, UniProt P30872); assay: Binding assay at human somatostatin receptor 1 (hsst1) expressed in CCL-39 cells using LTT-CST-14-(Tyr10) as radioligand.; procedure, shortened: as §1
[3] = target: Somatostatin receptor type 2 (Homo sapiens, UniProt P30874); assay: Binding assay at human somatostatin receptor 2 (hsst2) expressed in CCL-39 cells using LTT-CST-14-(Tyr10) as radioligand.; procedure, shortened: as §1
[4] = target: Somatostatin receptor type 5 (Homo sapiens, UniProt P35346); assay: Binding assay at human somatostatin receptor 5 (hsst5) expressed in CCL-39 cells using LTT-CST-14-(Tyr10) as radioligand.; procedure, shortened: as §1
[5] = target: Somatostatin receptor type 3 (Homo sapiens, UniProt P32745); assay: Binding assay at human somatostatin receptor 3 (hsst3) expressed in CCL-39 cells using LTT-CST-14-(Tyr10) as radioligand.; procedure, shortened: as §1
Sequence of Somatostatin receptor type 3 (P32745 whole entry): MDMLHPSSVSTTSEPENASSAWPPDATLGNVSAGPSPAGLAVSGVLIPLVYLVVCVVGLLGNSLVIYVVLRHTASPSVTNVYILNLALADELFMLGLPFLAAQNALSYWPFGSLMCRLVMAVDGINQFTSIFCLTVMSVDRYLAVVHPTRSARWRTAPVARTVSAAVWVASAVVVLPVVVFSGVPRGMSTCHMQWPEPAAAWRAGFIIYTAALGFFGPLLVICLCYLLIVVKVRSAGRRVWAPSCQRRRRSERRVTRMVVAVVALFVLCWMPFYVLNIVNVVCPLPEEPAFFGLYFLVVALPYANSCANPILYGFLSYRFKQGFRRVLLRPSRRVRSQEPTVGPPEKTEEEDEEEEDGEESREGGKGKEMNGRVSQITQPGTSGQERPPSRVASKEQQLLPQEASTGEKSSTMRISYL

Sequence of Somatostatin receptor type 5 (P35346 whole entry): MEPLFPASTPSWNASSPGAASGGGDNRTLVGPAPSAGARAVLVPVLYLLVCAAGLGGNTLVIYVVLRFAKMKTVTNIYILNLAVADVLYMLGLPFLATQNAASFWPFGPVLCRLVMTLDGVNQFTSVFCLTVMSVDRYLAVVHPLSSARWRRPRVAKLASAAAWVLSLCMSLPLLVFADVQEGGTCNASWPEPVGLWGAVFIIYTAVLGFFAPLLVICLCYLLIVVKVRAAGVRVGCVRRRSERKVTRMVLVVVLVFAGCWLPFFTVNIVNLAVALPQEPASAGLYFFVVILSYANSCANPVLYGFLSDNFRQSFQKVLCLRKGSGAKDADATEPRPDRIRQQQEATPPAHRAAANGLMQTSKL
Sequence of Somatostatin receptor type 1 (P30872 whole entry): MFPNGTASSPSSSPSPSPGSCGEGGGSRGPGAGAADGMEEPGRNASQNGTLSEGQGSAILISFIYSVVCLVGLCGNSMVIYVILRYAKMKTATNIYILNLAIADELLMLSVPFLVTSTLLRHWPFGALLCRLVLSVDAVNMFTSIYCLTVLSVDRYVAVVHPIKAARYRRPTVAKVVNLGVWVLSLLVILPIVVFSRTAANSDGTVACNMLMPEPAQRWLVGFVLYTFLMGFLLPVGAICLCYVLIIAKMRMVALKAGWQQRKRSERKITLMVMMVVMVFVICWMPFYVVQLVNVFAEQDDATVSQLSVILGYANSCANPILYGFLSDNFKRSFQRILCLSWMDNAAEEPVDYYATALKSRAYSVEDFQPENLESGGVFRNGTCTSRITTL
Sequence of Somatostatin receptor type 4 (P31391 whole entry): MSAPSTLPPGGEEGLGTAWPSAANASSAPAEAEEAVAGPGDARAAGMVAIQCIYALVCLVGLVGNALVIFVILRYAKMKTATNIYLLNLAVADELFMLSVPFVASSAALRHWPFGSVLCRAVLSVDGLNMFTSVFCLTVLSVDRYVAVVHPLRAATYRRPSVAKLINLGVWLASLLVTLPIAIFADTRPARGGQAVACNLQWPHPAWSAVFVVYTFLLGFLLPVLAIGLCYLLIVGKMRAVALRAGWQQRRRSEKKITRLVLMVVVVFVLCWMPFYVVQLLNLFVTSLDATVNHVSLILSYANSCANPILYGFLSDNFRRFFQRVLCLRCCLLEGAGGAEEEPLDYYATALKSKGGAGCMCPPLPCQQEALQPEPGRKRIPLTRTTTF
Sequence of Somatostatin receptor type 2 (P30874 whole entry): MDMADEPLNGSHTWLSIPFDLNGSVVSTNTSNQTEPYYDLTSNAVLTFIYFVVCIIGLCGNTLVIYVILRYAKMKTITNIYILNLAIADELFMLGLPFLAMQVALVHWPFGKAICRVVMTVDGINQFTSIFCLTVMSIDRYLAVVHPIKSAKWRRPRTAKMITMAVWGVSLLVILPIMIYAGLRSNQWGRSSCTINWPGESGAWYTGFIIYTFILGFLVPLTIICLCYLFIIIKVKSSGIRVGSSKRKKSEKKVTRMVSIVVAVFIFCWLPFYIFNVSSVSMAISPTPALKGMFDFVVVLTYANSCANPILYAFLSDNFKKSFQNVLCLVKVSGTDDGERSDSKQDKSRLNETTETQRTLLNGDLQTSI

Kd [1]	Kd [2]	Kd [3]	Kd [4]	Kd [5]	SMILES
0.083 µM	13.2 µM	> 10 µM	> 10 µM	> 10 µM	CC(=O)N[C@H](CC(=O)NC[C@H](CCCCN)C(=O)N[C@H](CC(=O)N[C@H](CC(N)=O)Cc1ccccc1)Cc1c[nH]c2ccccc12)[C@@H](C)O
> 100 µM	> 100 µM	> 100 µM	> 100 µM	> 10 µM	CC(=O)N[C@H](CC(=O)N[C@@H](CCCCN)CC(=O)N[C@H](CC(=O)N[C@H](CC(N)=O)Cc1ccccc1)Cc1c[nH]c2ccccc12)[C@@H](C)O
> 10 µM	> 100 µM	> 100 µM	> 100 µM	> 10 µM	CC(=O)N[C@H](C(=O)N[C@@H](CCCCN)C(=O)N[C@@H](Cc1c[nH]c2ccccc12)C(=O)N[C@@H](Cc1ccccc1)C(N)=O)[C@@H](C)O (Ac-TKWF-NH2)
